Test results reported in ChEMBL document CHEMBL4270646, “Novel antimalarial chloroquine- and primaquine-quinoxaline 1,4-di-N-oxide hybrids: Design, synthesis, Plasmodium life cycle stage profile, and preliminary toxicity studies” (Eur J Med Chem, 2018).
pIC50: −log10 of the molar value.

Key:
Plasmodium berghei [1] = test: Antiplasmodial activity against GFP-harboring Plasmodium berghei sporozoites infected in human HepG2 cells assessed as reduction in parasite growth treated every 24 hrs by DAPI staining-based fluorescence microscopic analysis; format: functional, organism-based; details: HepG2, 24 h
Procedure, shortened: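 Collagen-coated wells seeded with HepG2 (P. berghei), HepG2-CD81 (P. yoelii) or primary human hepatocytes (P. falciparum). Sporozoites added: 5×10^3 to 1×10^4 per well to the cell lines, 2.5×10^4 per well to hepatocytes. Compounds given at infection: top 10 µg/mL plus seven serial dilutions, renewed at 3 h and then every 24 h. Cultures grown 40 h (cell lines) or 8 days (hepatocytes) at 37°C. Methanol-fixed, HSP70 immunolabelled, DAPI counterstained. IC50 from logistic regression; triplicate.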

Plasmodium yoelii [2] = test: Antiplasmodial activity against Plasmodium yoelii 17XNL sporozoites infected in BALB/c mouse assessed as decrease in parasitaemia in blood at 100 mg/kg, po measured at day 4 by […] relative to control; format: functional; design: scale not given: the % may be the effect or the level left
Procedure, shortened: (§1)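 BALB/c mice (6-8 weeks, 20-23 g), n=4 per hybrid group and n=5 per control. Dosed orally at 100 mg/kg (100 µL) on days -1, 0, +1 and +2. Vehicle was DMSO 100%; primaquine diphosphate given at 30 mg/kg daily. On day 0, 5 x 10^3 cryopreserved P. yoelii 17XNL sporozoites injected i.v. Parasitaemia read by Giemsa smear and SYBR Green flow cytometry. Groups compared by Kruskal-Wallis test.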

[3] = Genotoxicity in Salmonella typhimurium TA1535 harboring pSK1002 assessed as umu gene induction at 0.001 to 0.063 mg/ml after 4 hrs in presence of Sprague-Dawley rat liver S9 fraction by beta-galactosidase reporter gene assay relative to control; format: toxicity, organism-based; details: salmonella enterica subsp. enterica serovar typhimurium; read-out: FC
Procedure, shortened: (§2)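 SOS/umu test, 4 h at 37°C, with S9 mix or PBS. Positive controls 4-NQO (2.5 µg/mL final, no S9) and 2-AA (0.0125 mg/mL final, with S9). Aliquots incubated with ONPG 0.9 mg/mL in B-buffer for 30 min at 28°C, then stopped with 1 M Na2CO3. Activity calculated as A420/A600. Induction factor is the ratio to the DMSO control; genotoxic if ≥2 at ≥80% survival.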

Mus musculus [4] = test: Acute toxicity in BALB/c mouse assessed as necrosis of liver at 500 mg/kg, po administered as single dose measured at day 14 by haematoxylin and eosin staining based microscopic analysis; format: organism-based; details: in vivo
Procedure, shortened: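 Female BALB/c mice, groups of three, single oral dose; vehicle DMSO 100% for controls. Mice euthanised with CO2 on day 14, or earlier if suffering. Gross necropsy performed. Spleen, liver and kidney fixed in formaldehyde 37%, stained with haematoxylin and eosin and examined by light microscopy.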

[5] = Genotoxicity in Salmonella typhimurium TA1535 harboring pSK1002 assessed as umu gene induction at 0.001 to 0.063 mg/ml after 4 hrs in absence of Sprague-Dawley rat liver S9 fraction by beta-galactosidase reporter gene assay relative to control; format: toxicity, organism-based; details: salmonella enterica subsp. enterica serovar typhimurium; read-out: FC; procedure, shortened: as §2
Plasmodium falciparum [6] = test: Antiplasmodial activity against the multidrug-resistant Plasmodium falciparum […] infected in human red blood cells assessed as reduction in parasite growth after 48 hrs by Hoechst 33342 staining based flow cytometric analysis; format: functional, organism-based
Procedure, shortened: (§3)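 Ring-stage cultures (>80% rings) at 1% parasitaemia in A+ human erythrocytes, 2% haematocrit. Medium RPMI 1640 with 10% A+ serum, 37°C, 5% CO2/5% O2. Compounds in DMSO at 1.56–100 µg/mL final, DMSO ≤1%. After 48 h, cells stained with Hoechst 33342 and 1×10^4 counted by flow cytometry. IC50 from logistic dose-response regression; three independent experiments in triplicate.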

Plasmodium berghei [7] = test: Antiplasmodial activity against GFP-expressing gametocytes of Plasmodium berghei sporozoites in Anopheles stephensi mosquitoes feeded on blood from infected Swiss mouse assessed as reduction in mosquito infection at 100 mg/kg, ip pretreated for 1.5 hrs followed by blood feeding of mosquito and measured at 8 days post mosquitoes infection by fluorescence microscopic method relative to control; format: functional; design: scale not given: the % may be the effect or the level left
Procedure, shortened: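 Swiss mice (female, 6 weeks) infected i.p. with PbGFP-infected red cells (200 µL, 3000 parasites/µL). Gametocytes monitored 4 days by Giemsa smear and exflagellation. Hybrid given i.p. at 100 mg/kg in DMSO 1.5 h before A. stephensi fed 1 h on mice with 1% gametocytes. Controls were untreated and DMSO-treated mice. Thirty mosquitoes per group dissected after 8 days. Midgut oocysts counted by fluorescence microscopy against control mosquitoes taken as 100%.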

Plasmodium yoelii [8] = test: Antiplasmodial activity against Plasmodium yoelii 17XNL sporozoites infected in BALB/c mouse assessed as pre-patent time period of parasitaemia at 100 mg/kg, po measured at day 4 by […]; format: functional; procedure, shortened: as §1
[9] = Genotoxicity in Salmonella typhimurium TA1535 harboring pSK1002 assessed as bacterial survival at 0.001 to 0.063 mg/ml after 4 hrs in absence of Sprague-Dawley rat liver S9 fraction by SOS/umu assay relative to control; format: toxicity, organism-based; details: salmonella enterica subsp. enterica serovar typhimurium; read-out: Survival
Procedure, shortened: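 Log-phase S. typhimurium TA1535/pSK1002 (OD600 0.15–0.4) exposed for 4 h at 37°C with shaking, with 10% rat S9 mix or PBS. Eleven twofold dilutions tested from 1 mg/mL final; DMSO as solvent control. A600 read. Survival expressed as % of negative-control A600.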

[10] = Cytotoxicity against human HepG2 cells assessed as reduction in cell viability after 48 hrs by MTT assay; format: cell-based
Procedure, shortened: (§4)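 Cells seeded at 2 × 10^5 per well and allowed 24 h at 37°C, 5% CO2 to form a monolayer. Dilutions added in triplicate and incubated 48 h. MTT (2 mg/mL) then added for 4 h, followed by DMSO for 20 min at room temperature. Absorbance read at 550 nm; DMSO diluent and untreated cells served as negative controls. CC50 derived from the curve.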

Plasmodium falciparum [11] = test: Antiplasmodial activity against chloroquine-sensitive Plasmodium falciparum 3D7 infected in human red blood cells assessed as reduction in parasite growth after 48 hrs by Hoechst 33342 staining based flow cytometric analysis; format: functional, organism-based; details: 3D7, 48 h; procedure, shortened: as §3
Mus musculus [12] = test: Induction of alanine transferase level in BALB/c mouse at 300 to 500 mg/kg, po administered as single dose measured at day 14 (reference value: 34 to 78 U/L); format: organism-based; details: in vivo
Procedure, shortened: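 BALB/c female mice (6-8 weeks, 20-23 g), groups of three, given one oral dose of 300 or 500 mg/kg; DMSO 100% vehicle for controls. Observed 4 h after dosing, then daily for 14 days. Euthanized on day 14 or on signs of suffering. Blood biochemistry, including alanine transferase, compared with the range in untreated mice.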

[13] = Cytotoxicity against human HepG2 cells expressing CD81 assessed as reduction in cell viability after 48 hrs by MTT assay; format: cell-based; procedure, shortened: as §4
[14] = Cytotoxicity against human primary hepatocytes assessed as reduction in cell viability after 48 hrs by MTT assay; format: cell-based, Hepatocyte; procedure, shortened: as §4
[15] = Selectivity index, ratio of CC50 for human HepG2 cells expressing CD81 to IC50 for GFP-expressing Plasmodium yoelii sporozoites; format: toxicity; details: read-out: Ratio CC50/IC50
Procedure, shortened: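 Selectivity index = CC50 (matching cell) / IC50 (matching parasite). Cell–parasite pairs: HepG2-CD81 with P. yoelii, HepG2 with P. berghei, human hepatocytes with P. falciparum.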

With `COc1cc(NC(C)CCCNC(=O)c2c(C)[n+]([O-])c3ccccc3[n+]2[O-])c2ncccc2c1` (stereo not given) the pIC50 (Plasmodium berghei [1]) was 5.28, the Activity (Plasmodium yoelii [2]) was 95.97% and the fold induction at 4 h [3] was < 2. The Activity (Mus musculus [4]) was “Non-Toxic”, the fold induction at 4 h [5] was < 2 and the pIC50 (Plasmodium falciparum [6]) was 4.17. The Activity (Plasmodium berghei [7]) was 20%, the Time (Plasmodium yoelii [8]) was 24 h and the viability at 4 h [9] was > 80%. The CC50 at 48 h [10] was 39.5 µM, the pIC50 (Plasmodium falciparum [11]) was 4.17 and the Activity (Mus musculus [12]) was 82 U/L. The CC50 at 48 h [13] was > 213 µM, the CC50 at 48 h [14] was > 213 µM and the selectivity ratio [15] was 153.
